Consider 6 compounds from ChEMBL document CHEMBL1144306, “1-Hydroxyalkyl-3-phenylthioureas as novel HDL-elevating agents” (2005).

Holding throughout (type): functional
Assay [1] relates to Rattus norvegicus. As to the kind of experiment: Effect on level of high density lipoprotein cholesterol (relative to untreated control) in cholesterol fed-male rats at 63 mg/kg/day. Put shortly:
(§1)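 Male Sprague–Dawley rats (groups of six) fed a cholic acid- and cholesterol-supplemented diet; compound mixed into the diet, given ad libitum for eight days. Lipoproteins were separated by ultracentrifugation, and cholesterol was measured by an enzymatic colorimetric method. Results are % change versus untreated controls, with significance at p < 0.05.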

For assay [2], the system named is Rattus norvegicus. As to the kind of experiment: Effect on level of total cholesterol (relative to untreated control) in cholesterol fed-male rats at 63 mg/kg/day. Put shortly:
as §1

Assay [3] concerns Rattus norvegicus. In words: Effect on change in body weight gain (relative to untreated control) in cholesterol fed-male rats at 63 mg/kg/day. Summed up:
(§2)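 Male Sprague–Dawley rats, six per group, on a cholic acid- and cholesterol-supplemented diet. Compounds were mixed into the diet and given ad libitum for eight days. Change in body weight gain is expressed as a percentage of untreated controls. Significance was set at p < 0.05 versus untreated controls.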

The subject of assay [4] is Rattus norvegicus. As to the kind of experiment: Effect on level of apolipoprotein (Apo) AI (relative to untreated control) in cholesterol fed-male rats at 63 mg/kg/day. Put shortly:
(§3)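 Six male Sprague–Dawley rats per group, fed a cholic acid/cholesterol-supplemented diet, received compound in the diet ad libitum for eight days. Serum Apo A–I was measured by SDS-PAGE or by rat competition ELISA and reported as % change versus untreated controls (p < 0.05). Gemfibrozil was the internal positive control in each study.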

For assay [5], the system named is Rattus norvegicus. As to the kind of experiment: Effect on level of triglyceride in (relative to untreated control) in cholesterol fed-male rats at 63 mg/kg/day. Put shortly: (§4)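 Serum triglycerides were measured in groups of six male Sprague–Dawley rats on a cholic acid/cholesterol-supplemented diet. Compound was dosed in the diet, ad libitum, for eight days. Results are % change relative to untreated controls, with significance at p < 0.05.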

In assay [6] the test system is Rattus norvegicus. In words: Effect on level of high density lipoprotein cholesterol (relative to untreated control) in cholesterol fed-male rats at 38 mg/kg/day. Put shortly: (§5)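 Cholic acid/cholesterol-fed male Sprague–Dawley rats (n = 6 per group) were dosed via diet ad libitum for eight days. Lipoproteins were separated by ultracentrifugation and HDL cholesterol was quantified by an enzymatic colorimetric method. Values are % change relative to untreated controls, with significance at p < 0.05. Gemfibrozil was the internal positive control.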

The subject of assay [7] is Rattus norvegicus. As to the kind of experiment: Effect on change in body weight gain (relative to untreated control) in cholesterol fed-male rats at 38 mg/kg/day. Summed up:
as §2

Assay [8] concerns Rattus norvegicus. As to the kind of experiment: Effect on level of apolipoprotein (Apo) AI (relative to untreated control) in cholesterol fed-male rats at 38 mg/kg/day. Put shortly: as §3
Assay [9] concerns Rattus norvegicus. In words: Effect on level of triglyceride in (relative to untreated control) in cholesterol fed-male rats at 38 mg/kg/day. Summed up:
as §4

Assay [10] relates to Rattus norvegicus. In words: Effect on level of total cholesterol (relative to untreated control) in cholesterol fed-male rats at 38 mg/kg/day. Put shortly:
as §1

The subject of assay [11] is Rattus norvegicus. In words: Effect on level of total cholesterol (relative to untreated control) in cholesterol fed-male rats at 62 mg/kg/day. Put shortly: as §1
For assay [12], the system named is Rattus norvegicus. In words: Effect on level of high density lipoprotein cholesterol (relative to untreated control) in cholesterol fed-male rats at 62 mg/kg/day. Put shortly:
as §1

The subject of assay [13] is Rattus norvegicus. As to the kind of experiment: Effect on change in body weight gain (relative to untreated control) in cholesterol fed-male rats at 62 mg/kg/day. Put shortly:
as §2

Assay [14] concerns Rattus norvegicus. In words: Effect on level of triglyceride in (relative to untreated control) in cholesterol fed-male rats at 62 mg/kg/day. Summed up:
as §4

Assay [15] concerns Rattus norvegicus. As to the kind of experiment: Effect on level of apolipoprotein (Apo) AI (relative to untreated control) in cholesterol fed-male rats at 62 mg/kg/day. Summed up:
as §3

For assay [16], the system named is Rattus norvegicus. As to the kind of experiment: Effect on level of apolipoprotein (Apo) AI (relative to untreated control) in cholesterol fed-male rats at 60 mg/kg/day. Put shortly: as §3
In assay [17] the test system is Rattus norvegicus. As to the kind of experiment: Effect on level of high density lipoprotein cholesterol (relative to untreated control) in cholesterol fed-male rats at 60 mg/kg/day. Put shortly:
as §5

The subject of assay [18] is Rattus norvegicus. In words: Effect on level of total cholesterol (relative to untreated control) in cholesterol fed-male rats at 60 mg/kg/day. Put shortly:
as §1

Assay [19] relates to Rattus norvegicus. In words: Effect on change in body weight gain (relative to untreated control) in cholesterol fed-male rats at 60 mg/kg/day. Summed up: as §2
In assay [20] the test system is Rattus norvegicus. In words: Effect on level of triglyceride in (relative to untreated control) in cholesterol fed-male rats at 60 mg/kg/day. Summed up: as §4
Assay [21] has as its system Rattus norvegicus. As to the kind of experiment: Effect on level of triglyceride in (relative to untreated control) in cholesterol fed-male rats at 76 mg/kg/day. Put shortly: as §4
Assay [22] relates to Rattus norvegicus. As to the kind of experiment: Effect on change in body weight gain (relative to untreated control) in cholesterol fed-male rats at 76 mg/kg/day. Put shortly: as §2
For assay [23], the system named is Rattus norvegicus. In words: Effect on level of total cholesterol (relative to untreated control) in cholesterol fed-male rats at 76 mg/kg/day. Put shortly:
as §1

Assay [24] deals with Rattus norvegicus. As to the kind of experiment: Effect on level of high density lipoprotein cholesterol (relative to untreated control) in cholesterol fed-male rats at 76 mg/kg/day. Put shortly:
as §1

Assay [25] concerns Rattus norvegicus. As to the kind of experiment: Effect on level of apolipoprotein (Apo) AI (relative to untreated control) in cholesterol fed-male rats at 76 mg/kg/day. Put shortly: as §3
For assay [26], the system named is Rattus norvegicus. In words: Effect on level of apolipoprotein (Apo) AI (relative to untreated control) in cholesterol fed-male rats at 78 mg/kg/day. Put shortly:
as §3

For assay [27], the system named is Rattus norvegicus. In words: Effect on level of triglyceride in (relative to untreated control) in cholesterol fed-male rats at 78 mg/kg/day. Summed up: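 Compound given in diet ad libitum for eight days to groups of six male Sprague–Dawley rats on a cholic acid and cholesterol-supplemented diet. Serum triglycerides expressed as % change relative to untreated controls, with significance at p < 0.05. Gemfibrozil served as internal positive control within each study.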

Assay [28] deals with Rattus norvegicus. As to the kind of experiment: Effect on level of total cholesterol (relative to untreated control) in cholesterol fed-male rats at 78 mg/kg/day. Put shortly: as §1
The subject of assay [29] is Rattus norvegicus. As to the kind of experiment: Effect on level of high density lipoprotein cholesterol (relative to untreated control) in cholesterol fed-male rats at 78 mg/kg/day. Put shortly: as §1
The subject of assay [30] is Rattus norvegicus. As to the kind of experiment: Effect on change in body weight gain (relative to untreated control) in cholesterol fed-male rats at 78 mg/kg/day. Summed up: as §2

Regarding `Cc1ccc(C)c(N/C(S)=N/CCO)c1`, the Activity in the assay with Rattus norvegicus [1] was 62%; with Rattus norvegicus [2], 32%; with Rattus norvegicus [3], -117%; in the assay on Rattus norvegicus [4], 0%; in the assay on Rattus norvegicus [5], -32%.
Take `Cc1ccc(Cl)cc1/N=C(\S)NCC(=O)O`: the Activity with Rattus norvegicus [6] amounted to 8%; in the assay with Rattus norvegicus [7], 10%; in the assay with Rattus norvegicus [8] it was 14%; with Rattus norvegicus [9], 4%; with Rattus norvegicus [10], 24%.
Take `Cc1ccc(Cl)cc1N/C(S)=N/C[C@@H](C)O`: the Activity is -1% in the assay with Rattus norvegicus [11]; 60% in the assay with Rattus norvegicus [12]; -69% in the assay with Rattus norvegicus [13]; -68% with Rattus norvegicus [14]; 25% in the assay on Rattus norvegicus [15].
Regarding `OCC/N=C(\S)Nc1cc(Cl)cc(Cl)c1`, the Activity is listed as 48% in the assay with Rattus norvegicus [16]; 50% in the assay on Rattus norvegicus [17]; 9% in the assay on Rattus norvegicus [18]; -90% with Rattus norvegicus [19]; -35% with Rattus norvegicus [20].
For the compound `Cc1ccc(Cl)cc1N/C(S)=N/[C@@H](C)CO`, the Activity with Rattus norvegicus [21] is reported as 1%; with Rattus norvegicus [22] it was 10%; in the assay on Rattus norvegicus [23], 48%; in the assay on Rattus norvegicus [24] it was 32%; in the assay on Rattus norvegicus [25], 20%.
Turning to `Cc1ccc(Cl)cc1/N=C(\S)N1CCC(O)C1` (stereo not given), the Activity in the assay with Rattus norvegicus [26] is given as 4%; in the assay on Rattus norvegicus [27], -24%; in the assay on Rattus norvegicus [28], -5%; in the assay with Rattus norvegicus [29], 9%; in the assay on Rattus norvegicus [30], 2%.
